The values that follow come from ChEMBL document CHEMBL1149300, “Novel retinoic acid metabolism blocking agents endowed with multiple biological activities are efficient growth inhibitors of human breast and prostate cancer cells in vitro and a human breast tumor xenograft in nude mice” (J Med Chem, 2004).

A short description of assay [1]: Inhibition of ATRA hydroxylase in Syrian golden hamster liver microsome assessed ATRA metabolism using [11.12-3H]-ATRA. Type of assay: microsomes, Mesocricetus auratus. Summed up: (§1)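 Microsomes from male Syrian golden hamster liver, or from T47D cells pretreated with 1 µM ATRA. Incubation in 0.1 M phosphate buffer pH 7.4 with NADPH, MgCl2 and BSA, inhibitor in DMSO; 3 min preincubation at 37 °C, then [11,12-3H]-ATRA for 30 min at 37 °C under oxygen. Ethyl acetate extraction, reverse-phase HPLC with radiometric detection; percent polar metabolites; IC50 from dose-response curves.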

For assay [2], the system named is MDA-MB-231. Briefly: Growth inhibition of human MDA-MB-231 cells after 6 days by MTT assay. Type of assay: functional, cell-based. Conditions: MDA-MB-231, 144 h.
For assay [3], the target named is T1, Retinoic acid receptor alpha (Homo sapiens, UniProt P10276).
T1 sequence (P10276 whole entry): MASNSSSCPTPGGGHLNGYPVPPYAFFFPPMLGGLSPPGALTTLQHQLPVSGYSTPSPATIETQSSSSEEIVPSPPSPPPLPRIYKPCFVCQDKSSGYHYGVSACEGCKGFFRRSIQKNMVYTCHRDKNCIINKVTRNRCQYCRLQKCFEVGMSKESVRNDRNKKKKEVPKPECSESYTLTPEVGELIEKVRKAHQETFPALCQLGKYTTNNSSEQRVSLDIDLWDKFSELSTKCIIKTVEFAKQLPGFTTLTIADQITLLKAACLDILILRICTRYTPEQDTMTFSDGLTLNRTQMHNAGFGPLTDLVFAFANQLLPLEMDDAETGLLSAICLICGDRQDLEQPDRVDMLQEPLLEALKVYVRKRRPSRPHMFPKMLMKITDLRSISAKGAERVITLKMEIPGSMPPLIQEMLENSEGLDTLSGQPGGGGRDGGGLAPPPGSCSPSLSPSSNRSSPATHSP
The experiment in a line: Displacement of [11,12-3H]ARTA from RARalpha. The method, boiled down:
(§2)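 Recombinant S-Tag RARα, RARβ or RARγ fusion protein extracts (10-30 µg/mL total protein) in HEPES pH 7.9 binding buffer. Incubated with 1 nM [3H]all-trans-RA and 0-500 nM test compound for 3 h at 27 °C.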

Assay [4] concerns the target T2, Retinoic acid receptor beta (Homo sapiens, UniProt P10826).
T2 sequence (P10826 whole entry): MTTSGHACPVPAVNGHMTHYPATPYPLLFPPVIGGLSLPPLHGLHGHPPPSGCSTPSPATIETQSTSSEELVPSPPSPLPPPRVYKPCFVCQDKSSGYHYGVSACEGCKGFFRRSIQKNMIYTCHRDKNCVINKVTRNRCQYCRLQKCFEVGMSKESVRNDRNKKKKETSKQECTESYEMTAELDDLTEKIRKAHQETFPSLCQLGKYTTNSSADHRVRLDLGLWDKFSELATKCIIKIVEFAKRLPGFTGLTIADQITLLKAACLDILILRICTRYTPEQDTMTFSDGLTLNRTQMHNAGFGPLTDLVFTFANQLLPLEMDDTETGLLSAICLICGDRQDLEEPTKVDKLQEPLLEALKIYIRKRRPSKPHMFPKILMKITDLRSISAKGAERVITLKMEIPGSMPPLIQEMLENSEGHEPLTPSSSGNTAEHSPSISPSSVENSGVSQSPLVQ
Briefly: Displacement of [11,12-3H]ARTA from RARbeta. Summed up: as §2

Assay [5] can be described thus: Displacement of [11,12-3H]ARTA from RARgamma. More on the design: species or system Homo sapiens. Summed up:
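Recombinant S-Tag RARα, RARβ or RARγ fusion protein extracts (10-30 µg/mL total protein) in HEPES pH 7.9 binding buffer. Incubated with 1 nM [3H]all-trans-RA and 0-500 nM test compound for 3 h at 27 °C. Nonspecific binding measured with a 200-fold excess of unlabeled RA; IC50 from dose-response curves, at least two experiments.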

Assay [6] addresses T3, Cytochrome P450 26A1 (Homo sapiens, UniProt O43174).
T3 sequence (O43174 whole entry): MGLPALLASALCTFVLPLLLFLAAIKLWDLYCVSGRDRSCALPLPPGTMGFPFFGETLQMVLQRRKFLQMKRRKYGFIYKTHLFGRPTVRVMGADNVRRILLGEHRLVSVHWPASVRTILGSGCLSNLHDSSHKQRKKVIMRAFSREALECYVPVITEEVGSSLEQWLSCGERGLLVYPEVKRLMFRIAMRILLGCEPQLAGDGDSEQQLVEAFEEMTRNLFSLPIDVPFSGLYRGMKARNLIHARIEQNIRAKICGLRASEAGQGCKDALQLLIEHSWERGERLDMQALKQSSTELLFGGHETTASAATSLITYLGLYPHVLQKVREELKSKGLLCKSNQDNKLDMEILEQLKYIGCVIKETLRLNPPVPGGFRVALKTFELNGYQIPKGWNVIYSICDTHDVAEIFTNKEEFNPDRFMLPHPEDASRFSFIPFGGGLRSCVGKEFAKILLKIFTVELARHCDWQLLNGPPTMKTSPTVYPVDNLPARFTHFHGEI
Briefly: Inhibition of ATRA-induced CYP26 in human MCF7 cells assessed ATRA as metabolism using [11.12-3H]-ATRA. Type of assay: functional, cell-based. The method, boiled down:
(§3)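 MCF-7 or T47D cells (1 × 10^6 per well) induced with 1 µM ATRA for 12-15 h, washed, then given inhibitor (0.0001-10 µM, ethanol stock) plus 0.001 µM [11,12-3H]-ATRA for 5 h. Media and cells extracted with ethyl acetate; metabolites measured by reverse-phase HPLC with radiometric detection; IC50 from dose-response curves.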

In assay [7] the target is T3, Cytochrome P450 26A1. The experiment in a line: Inhibition of ATRA-induced CYP26 in human T47D cells assessed as ATRA metabolism using [11.12-3H]-ATRA. Type of assay: functional, cell-based. Summed up: as §3
For assay [8], the system named is MCF7. The experiment in a line: Growth inhibition of human MCF7 cells after 6 days by MTT assay. It is filed as functional, cell-based. Conditions: MCF7, 144 h. The method, boiled down: (§4)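 MCF-7 (IMEM, 5% FBS) or T47D (RPMI 1640, 10% FBS) cells, 1 × 10^4 per well, adhered ~18 h, then exposed to 0.0001-10 µM drug (ethanol) for 6 days with media and drug renewed on day 4. MTT for 2 h, formazan dissolved in DMSO, A540. Triplicate wells, 2-3 experiments; IC50 by nonlinear regression.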

For assay [9], the system named is T47D. The experiment in a line: Growth inhibition of human T47D cells after 6 days by MTT assay. Type of assay: functional, cell-based. Conditions: 144 h. Summed up: as §4
Assay [10] deals with LNCaP. The experiment in a line: Growth inhibition of human LNCaP cells after 6 days by MTT assay. It is filed as functional, cell-based. The conditions noted are these: 144 h. The method, boiled down:
(§5)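 LNCaP cells (1 × 10^4) on poly-L-lysine-coated wells, attached 36 h; PC-3 cells (1 × 10^4), uncoated, attached 24 h; both in RPMI 1640. Treated with a concentration range of drug for 6 days, medium changed every 3 days. MTT read-out at 540 nm; IC50 by nonlinear regression from at least two experiments.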

The subject of assay [11] is PC-3. Briefly: Growth inhibition of human PC3 cells after 6 days by MTT assay. Type of assay: functional, cell-based. Conditions: PC-3, 144 h. Summed up: as §5
Assay [12] concerns LNCaP. Briefly: Induction of cell differentiation in human LNCaP cells after 6 days. Type of assay: functional, cell-based. The method, boiled down: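 LNCaP cells given 1 µM compound, alone or with 1 µM ATRA, for 6 days. Lysates (50 µg) run on 10% SDS-PAGE and Western blotted with anti-cytokeratin 8/18, β-actin as control. ECL detection; band intensity by densitometry taken as the differentiation marker.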

Assay [13] concerns the target T3, Cytochrome P450 26A1. The experiment in a line: Inhibition of ATRA-induced CYP26 in human T47D cell microsome assessed as ATRA metabolism using [11.12-3H]-ATRA. Type of assay: functional, microsomes. The method, boiled down:
as §1

Assay [14] deals with MDA-MB-231. Briefly: Growth inhibition of human MDA-MB-231 cells up to 10 uM after 6 days by MTT assay. Type of assay: functional, cell-based.
Assay [15] relates to MCF7. Briefly: Induction of apoptosis in human MCF7 cells at 1 uM for 6 days by TUNEL assay. Type of assay: functional, cell-based. The method, boiled down: (§6)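 MCF-7 or T47D cells exposed to 1 µM compound for 6 days, then trypsinized, fixed in 1% paraformaldehyde and stored in 70% ethanol at -20 °C overnight. TdT/BrdUTP labeling (APO-BRDU TUNEL), fluorescein anti-BrdU plus PI/RNase stain; apoptotic cells counted by flow cytometry.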

Assay [16] has as its system T47D. The experiment in a line: Induction of apoptosis in human T47D cells at 1 uM for 6 days by TUNEL assay. It is filed as functional, cell-based. Summed up:
as §6

pIC50, pKi: −log10 of the molar value. Active and inactive are the calls of the source. The rule behind the calls is not given here.

Take `COC(=O)/C=C(C)/C=C/C=C(C)/C=C/C1=C(C)C(=N/O)/CCC1(C)C`: in assay [1], the pIC50 was 7.64.

Regarding `CC1=C(/C=C/C(C)=C/C=C/C(C)=C/C(=O)n2ccnc2)C(C)(C)CCC1`, the pIC50 in assay [1] is 7.21; in assay [2], 5.15; in [3], less than 6.00; in assay [4] it was 6.30; in [5], 6.30.

For `CC1=C(/C=C/C(C)=C/C=C/C(C)=C/C(=O)n2cncn2)C(C)(C)CCC1`, the negative logarithm of the IC50 (pIC50) in assay [1] is 7.29; in assay [3], 7.70; in assay [4], 7.05; in assay [5] it was 7.10.

As to `CC1=C(/C=C/C(C)=C/C=C/C(C)=C/C(=O)Nc2ccc(O)cc2)C(C)(C)CCC1n1ccnc1` (racemic), the pIC50 in assay [1] was 7.36; in [6], 7.25; in [7], 7.62; in [8] it was 6.21; in assay [9], 6.24; in assay [2], 5.20. Also, the pIC50 is 5.05 in assay [10] and 5.82 in assay [11]. The pKi in [1] was 9.46.

In the case of `CC1=C(/C=C/C(C)=C/C=C/C(C)=C/C(=O)n2ccnc2)C(C)(C)CCC1n1ccnc1` (racemic), the outcome in assay [12], in [15] and in assay [16] was Active. Further, the pIC50 in [1] is 10.30; in [6] it was 7.61; in assay [7], 8.00; in assay [13], 8.28; in [8], 6.89; in [9], 8.05. The pIC50 in assay [10] was 5.00; in assay [11], 5.24. In assay [1], the pKi is 7.21. Moreover, the result in [14] was inactive.

Molecule `COC(=O)/C=C(C)/C=C/C=C(C)/C=C/C1=C(C)C(n2cnnc2)CCC1(C)C` (racemic) showed a pIC50 in assay [1] of 7.66.

With `COC(=O)/C=C(C)/C=C/C=C(C)/C=C/C1=C(C)C(n2ccnc2)CCC1(C)C` (racemic), the pIC50 in [1] was 11.05; in assay [6], 6.70; in assay [7], 6.67; in assay [13], 7.40; in assay [2], 5.12. This molecule showed a pKi in assay [1] of 7.34.

In the case of `CC1=C(/C=C/C(C)=C/C=C/C(C)=C\C(=O)Nc2ccc(O)cc2)C(C)(C)CCC1n1ccnc1` (racemic), in assay [1], the pIC50 was 7.12 and the pKi was 9.11.

As for `CC1=C(/C=C/C(C)=C/C=C/C(C)=C\C(=O)n2ccnc2)C(C)(C)CCC1n1ccnc1` (racemic), in assay [1], the pIC50 was 7.24.

With `CC1=C(/C=C/C(C)=C/C=C/C(C)=C\C(=O)O)C(C)(C)CCC1n1ccnc1` (racemic), the pIC50 in assay [1] is 6.92; in assay [3], 7.00; in assay [4], 6.76; in assay [5], 7.19. Besides, the pKi in assay [1] was 8.39.

In the case of `CC1=C(/C=C/C(C)=C/C=C/C(C)=C/C(=O)O)C(C)(C)CCC1n1cncn1` (racemic), the pIC50 in assay [1] is 8.23; in [3], less than 6.00; in [4], 6.00; in assay [5], 6.15.

On to `COC(=O)/C=C(C)/C=C/C=C(C)/C=C/C1=C(C)C(n2cncn2)CCC1(C)C` (racemic), for which the pIC50 in assay [1] is 8.70.

Turning to `CC1=C(/C=C/C(C)=C/C=C/C(C)=C/C(=O)O)C(C)(C)CCC1n1cnnc1` (racemic), the pIC50 in [1] is 7.33; in assay [3] it was 6.39; in assay [4], 6.60; in assay [5] it was 6.52.

Consider `COC(=O)/C=C(C)/C=C/C=C(C)/C=C/C1=C(C)[C@H](n2ccnc2)CCC1(C)C` (stereo in doubt; (+)-5), for which the pIC50 was 5.22 in [7] and 6.10 in assay [13].

For the molecule `COC(=O)/C=C(C)/C=C/C=C(C)/C=C/C1=C(C)[C@H](n2ccnc2)CCC1(C)C` (stereo in doubt; (-)-5), the negative logarithm of the IC50 (pIC50) in assay [7] (t47d) is 5.22; in [13], 6.17.

On to `CC1=C(/C=C/C(C)=C/C=C/C(C)=C/C(=O)Nc2ccc(O)cc2)C(C)(C)CCC1` [FENRETINIDE], for which the pIC50 in assay [1] is 4.50; in assay [8], 6.82; in assay [2], 5.11; in assay [10], 5.12; in assay [11], 5.44.

Consider `CC(=O)N1CCN(c2ccc(OCC3COC(Cn4ccnc4)(c4ccc(Cl)cc4Cl)O3)cc2)CC1` (stereo unspecified) [KETOCONAZOLE], for which the pIC50 in assay [1] is 4.47.
